PRMT1 inh – PRMT1 methyltransferase inhibitors, primary screen, biochemical, fluorescence polarization; Protein arginine N-methyltransferase 1 (Homo sapiens), Q99873; recombinant PRMT1, activity-based probe fluorescence polarization; inhibition, % at 2.79 µM; actives 1.3% (n = 370,000); AID 652257, 2013;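 active = inhibition above about 21% made by adding two undisclosed values, limit read from the data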
Target sequence (Q99873 whole entry, looked up): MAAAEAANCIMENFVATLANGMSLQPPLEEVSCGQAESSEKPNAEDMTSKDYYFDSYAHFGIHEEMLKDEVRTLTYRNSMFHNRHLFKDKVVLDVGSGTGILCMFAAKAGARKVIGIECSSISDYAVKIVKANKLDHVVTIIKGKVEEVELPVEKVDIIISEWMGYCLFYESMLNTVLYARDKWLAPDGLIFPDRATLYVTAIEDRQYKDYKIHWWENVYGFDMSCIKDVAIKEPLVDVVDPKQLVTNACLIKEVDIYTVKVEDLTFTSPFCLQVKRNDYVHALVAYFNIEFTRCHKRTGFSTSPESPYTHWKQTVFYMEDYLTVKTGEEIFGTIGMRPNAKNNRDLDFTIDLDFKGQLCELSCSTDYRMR
GSTO1 inh – inhibitors of recombinant GSTO1, primary screen, counter-screen for RBBP9 inhibitor project, biochemical, fluorescence polarization | activity-based probe fluorescence polarization | inhibition, % at 5.96 µM | actives 1.1% (n = 300,000) | AID 1974, 2009;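 active = inhibition above the campaign mean inhibition plus 3 SD, cut at about 35% in these data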;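 also: 0% = GSTO1-1 with DMSO and 100% = wells lacking GSTO1-1 enzyme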
Target sequence (P78417 whole entry, looked up): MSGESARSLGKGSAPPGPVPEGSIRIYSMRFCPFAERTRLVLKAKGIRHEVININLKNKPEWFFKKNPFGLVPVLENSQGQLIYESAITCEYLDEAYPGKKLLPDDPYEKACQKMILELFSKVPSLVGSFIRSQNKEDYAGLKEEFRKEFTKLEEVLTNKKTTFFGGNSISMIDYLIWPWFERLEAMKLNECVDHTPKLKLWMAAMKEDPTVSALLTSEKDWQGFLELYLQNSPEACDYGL
RBBP9 inh – human RBBP9 inhibitors, primary screen, biochemical, fluorescence polarization, FP-Rh probe, HTS | Serine hydrolase RBBP9 (Homo sapiens), O75884 | recombinant RBBP9 | inhibition, % at 7.94 µM | actives 0.2% (n = 220,000);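 active = inhibition above the campaign mean of all tested compounds plus 3 SD, cut at about 14% in these data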;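 also: plate controls were DMSO wells with RBBP9 for no effect and wells lacking RBBP9 protein for full effect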
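System: RBBP9 protein / Quantity: 2.5 µM RBBP9 dispensing solution, before mixing / Also added: Serine-hydrolase probe FP-Rh, 375 nM pre-mixing / Dosing: 7.94 µM single dose, 0.794% DMSO / Timing: enzyme-compound preincubation 30 min, then probe labeling 45 min, 25 °C / Signal: FP readout at 525/598 nm / Controls: DMSO-treated enzyme wells and wells lacking RBBP9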
PAD4 inh – human PAD4 inhibitors, primary screen, biochemical, fluorescence polarization, 1536-well format; Protein-arginine deiminase type-4 (Homo sapiens), Q9UM07; actives 0.41% (n = 330,000); recombinant PAD4, RCA probe fluorescence polarization; inhibition, % at 6.36 µM;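 active = percent inhibition above a cutoff equal to the mean of all tested compounds plus 3 SD, cut at about 15% in these data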;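 also: 0% = PAD4 with RCA probe and DMSO and 100% = probe without PAD4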
SIAE inh – human SIAE inhibitors, primary screen, biochemical, fluorescence polarization, FP-Rh probe, 1536-well HTS. SIAE FP-Rh probe binding. inhibition, % at 9.66 µM. actives 0.69% (n = 370,000). AID 1053197, 2014;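 active = inhibition above a cutoff: mean of compounds within the control limits plus 3 SD of those, cut at about 17% in these data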;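 also: 0% = plate median of compound wells and 100% = probe without SIAE protein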
The depositor's hits bear a star. In the library only some 2.7% were active in any assay of this set; here they are far more common.

`CC(C)(C)c1ccc(OCCNCc2ccccc2)cc1` gave PRMT1 inh -2, GSTO1 inh 4, PAD4 inh 5 and SIAE inh -1.
Screening COc1ccc(NC(=O)C2CC(=O)N(c3cccc(C)c3C)C2)cc1 (centres undefined) returned PRMT1 inh -4, GSTO1 inh 5, RBBP9 inh -6, PAD4 inh 0 and SIAE inh 2.
`N=C1/C(=C\c2ccc(-c3cccc(C(=O)O)c3)o2)C(=O)N=C2SC=C(c3ccccc3)N12` gave PRMT1 inh 22*, GSTO1 inh -43, RBBP9 inh -5, PAD4 inh -18 and SIAE inh -24.
`COc1cc(C2NC(=O)NC(C)=C2C(=O)OCC2CCCCC2)ccc1O` (centres undefined) gave PRMT1 inh 0, GSTO1 inh -5, PAD4 inh 4 and SIAE inh 2.
For COc1ccc(-c2nc(C)ncc2N=Nc2ccccc2)cc1 the results were PRMT1 inh -3, GSTO1 inh 8, RBBP9 inh -5, PAD4 inh 0 and SIAE inh 8.
CCn1c(SCC(=O)Nc2ccc(C)cc2)nnc1-c1ccccn1 was read as PRMT1 inh -1, GSTO1 inh 9, RBBP9 inh 1, PAD4 inh -5 and SIAE inh -5.
`Cc1ccc(-c2nnc(-c3cccc(NC(=O)c4cccs4)c3)o2)cc1` gave PRMT1 inh 3, GSTO1 inh -13, RBBP9 inh -11, PAD4 inh -6 and SIAE inh -27.
For CC(=O)C(Sc1nn(C)c(=S)s1)C(=O)Nc1ccccc1 (centres undefined) the results were PRMT1 inh 24*, GSTO1 inh 1, RBBP9 inh -8, PAD4 inh 0 and SIAE inh 1.
`Cc1ccc2cccc(OC(=O)c3cccnc3Oc3ccccc3)c2n1` gave PRMT1 inh -1 and SIAE inh 7.
Screening Cc1ccc(NC(=O)/C=C\C(=O)NCC(=O)O)cc1 returned PRMT1 inh 24*, GSTO1 inh 3, RBBP9 inh -5, PAD4 inh 2 and SIAE inh 8.
Screening O=C(O)CSc1nnc(COc2ccc([N+](=O)[O-])cc2)n1-c1ccccc1 returned PRMT1 inh -1, GSTO1 inh 4, RBBP9 inh 0, PAD4 inh -2 and SIAE inh -1.
Screening Cc1[nH]n(-c2ccccc2)c(=O)c1C(C[N+](=O)[O-])c1ccc(F)cc1 (centres undefined) returned PRMT1 inh 0, GSTO1 inh 59*, RBBP9 inh -1, PAD4 inh 14 and SIAE inh 1.
For Cc1cc(C(=O)NCc2cccs2)c(C)o1 the results were PRMT1 inh 21*, GSTO1 inh -6, RBBP9 inh -7, PAD4 inh -4 and SIAE inh 2.
CCOc1cc(Br)ccc1S(=O)(=O)N1CCC(C(N)=O)CC1 was read as PRMT1 inh 1, GSTO1 inh 6, RBBP9 inh -4, PAD4 inh 4 and SIAE inh 2.
For CN(C)Cc1nc2c([nH]1)c(=O)n(C)c(=O)n2C the results were PRMT1 inh -2, GSTO1 inh 0, RBBP9 inh -1, PAD4 inh 0 and SIAE inh 2.
For Cc1cccn2c(=O)c3cc(C#N)c(=NC(=O)c4ccccc4)n(Cc4ccco4)c3nc12 the results were PRMT1 inh 24*, GSTO1 inh -10, PAD4 inh 2 and SIAE inh -15.
For O=C(CCl)NC(=O)NC12CC3CC(CC(C3)C1)C2 the results were PRMT1 inh -1, GSTO1 inh 89*, RBBP9 inh -5, PAD4 inh 1 and SIAE inh 3.
For CC(C)(Sc1cc(C(C)(C)C)c(O)c(C(C)(C)C)c1)Sc1cc(C(C)(C)C)c(O)c(C(C)(C)C)c1 the results were PRMT1 inh -6, GSTO1 inh 8, RBBP9 inh -4, PAD4 inh -1 and SIAE inh 4.
Screening Cc1c(O)nc(SCC(=O)Nc2ccc3c4c(cccc24)CC3)n(-c2ccc(F)cc2)c1=O returned PRMT1 inh 25*, GSTO1 inh 10, RBBP9 inh -6, PAD4 inh 2 and SIAE inh -1.
For CC(Cc1ccc(O)c(O)c1)C(C)Cc1ccc(O)c(O)c1 (centres undefined) the results were GSTO1 inh 52* and PAD4 inh -4.
Screening Fc1ccccc1-c1n[nH]c(=S)n1/N=C/c1c[nH]c2ccccc12 returned PRMT1 inh 24*, GSTO1 inh -7, RBBP9 inh -10, PAD4 inh 0 and SIAE inh 2.
Nc1sc2c(c1C(=O)NC1CCS(=O)(=O)C1)CCCC2 (centres undefined) was read as PRMT1 inh 23*, GSTO1 inh 16, RBBP9 inh 0, PAD4 inh -8 and SIAE inh 22*.
Screening CCOC(=O)c1ccc(NC(=O)Cn2ncc(Cl)c(Cl)c2=O)cc1 returned PRMT1 inh 25*, GSTO1 inh 4, RBBP9 inh -14, PAD4 inh -6 and SIAE inh -4.
O=CNCc1nc2ccccc2n1CCCc1ccccc1 was read as PRMT1 inh 8, GSTO1 inh 4, PAD4 inh -1 and SIAE inh 0.
For COc1ccc(CCNC(=O)/C=C/c2ccco2)cc1OC the results were PRMT1 inh 23*, GSTO1 inh 8, PAD4 inh 2 and SIAE inh -1.
Screening COc1cc(S(=O)(=O)NC(C)C)ccc1Cl returned PRMT1 inh 0, GSTO1 inh 6, RBBP9 inh 0, PAD4 inh -1 and SIAE inh -4.
`CCCCN1C(=O)C(CC(=O)NCC2CCCCC2)CC(C(=O)N2CCOCC2)=C1C` (centres undefined) gave PRMT1 inh 1 and SIAE inh 3.
`C/C(=N\NC(N)=S)c1ccc2c(c1)OCCO2` gave PRMT1 inh 4, GSTO1 inh -5, RBBP9 inh 1, PAD4 inh -6 and SIAE inh 4.
COc1ccc(C(=O)N2CCN(C(=O)c3ccc(-c4ccccc4)cc3)CC2)cc1OC was read as PRMT1 inh 0, GSTO1 inh 4, RBBP9 inh 1, PAD4 inh -4 and SIAE inh 2.
`COC(=O)C1=C(C)NC(=O)NC1c1ccc(-c2ccc(Cl)cc2)o1` (centres undefined) gave PRMT1 inh 4, GSTO1 inh -2, RBBP9 inh -9, PAD4 inh -6 and SIAE inh 7.
CCOC(=O)C(N)CSC1CC(=O)N(CCc2ccccc2)C1=O (centres undefined) was read as PRMT1 inh 22*, GSTO1 inh -4, PAD4 inh -6 and SIAE inh 2.
`CC(C)(C)c1ccc(C(=O)NNc2cc(N3CCOCC3)nc(N3CCOCC3)n2)cc1` gave PRMT1 inh -3, GSTO1 inh 15, RBBP9 inh -3, PAD4 inh 1 and SIAE inh -3.
